The species entered for data set [1] is Homo sapiens. Nature of the data set: Inhibition of PP2A from human red blood cells. In a few lines: (§1)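 PP1 (rabbit skeletal muscle) and PP2A (human red blood cells), commercial enzymes. In vitro assays run in duplicate. Compounds tested at 10 µg/mL, with tautomycin at 30 ng/mL as reference.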
A short description of data set [2]: Inhibition of PTP-S2. In a few lines: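 PTP-S2 overexpressed in E. coli BL21(DE3). Phosphatase assays run in triplicate. Compounds tested at 10 µg/mL, with tautomycin at 30 ng/mL as reference.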
Data set [3] has as its system 3Y1 cell line. Description: Induction of morphological changes in rat 3Y1 cells by indirect immunofluorescence technique. The data set is classed as functional, cell-based. In a few lines: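 3Y1 rat fibroblasts cultured in DMEM plus 10% fetal calf serum under humidified 5% CO2. Cytoskeletal changes after treatment visualized by indirect immunofluorescence microscopy.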

Data set [4] in a line: Cytotoxicity against rat 3Y1 cells at 10 ug/ml by flow cytometry. The data set is classed as cell-based. In a few lines: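 Rat normal fibroblast 3Y1 cells grown in Dulbecco's modified MEM with 10% fetal calf serum, humidified 5% CO2. Cell-cycle progression after treatment assessed by flow cytometry.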
For data set [5], the target named is Dual specificity protein phosphatase 3 (Homo sapiens) (UniProt P51452). Nature of the data set: Inhibition of VHR expressed in Escherichia coli BL21([…]). In a few lines: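 VHR dual-specificity phosphatase overexpressed in E. coli BL21(DE3). Assays run in triplicate. Compounds tested at 100 µg/mL (some at 30 µg/mL). References were tautomycin at 30 ng/mL and RK-682 at 10 µg/mL.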
Sequence of Dual specificity protein phosphatase 3 (Homo sapiens) (P51452 whole entry, looked up): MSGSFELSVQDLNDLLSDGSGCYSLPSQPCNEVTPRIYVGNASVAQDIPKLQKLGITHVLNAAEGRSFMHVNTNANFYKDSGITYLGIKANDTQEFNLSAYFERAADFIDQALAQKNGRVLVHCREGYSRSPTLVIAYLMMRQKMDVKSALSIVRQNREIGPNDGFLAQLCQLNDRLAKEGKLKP

Data set [6] has as its system brain. Description: Induction of actin assembly in bovine brain cells by turbidimetric assay. The data set is classed as cell-based. Conditions: Bos taurus.
For data set [7], the species on record is Oryctolagus cuniculus. Nature of the data set: Inhibition of rabbit muscle PP1. In a few lines: as §1
The subject of data set [8] is brain. Nature of the data set: Induction of microtubule assembly in bovine brain cells by turbidimetric assay. The settings on record: Bos taurus. The data set is classed as cell-based. In a few lines: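 Turbidity assay: microtubule protein at 2.0 mg/mL in Mes buffer incubated at 37 °C. Absorbance at 350 nm followed over time.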

Calls of active or inactive are those of the source. The calls are words filed in the database; no cut-off is given here.

For the compound `CC[C@@H]1C=CC(=O)O[C@@H]1[C@H](C)C[C@@H](C)[C@@H](O)C[C@H](O)/C=C\C=C/c1cccc(O)c1Cl` [BITUNGOLIDE A], the outcome in data set [1], in data set [2], in data set [3], in data set [5], in data set [6] and in data set [7] was inactive. Further, the result in data set [8] was inactive. Also, the outcome in data set [4] was Active.

In the case of `CC[C@@H]1C=CC(=O)O[C@@H]1[C@H](C)C[C@@H](C)[C@@H](O)C[C@H](O)/C=C/C=C/c1cccc(O)c1Cl` [BITUNGOLIDE B], the result in data set [1], in data set [2], in data set [3], in data set [5], in data set [6] and in data set [7] was inactive. Also, the result in data set [8] was inactive. Besides, the outcome in data set [4] was Active.

`CC[C@@H]1C=CC(=O)O[C@@H]1[C@H](C)C[C@@H](C)[C@@H](O)C[C@H](O)/C=C/C=C/c1ccccc1` [BITUNGOLIDE E]: the outcome in data set [1], in data set [2], in data set [3], in data set [5], in data set [6] and in data set [7] was inactive. In data set [8], the outcome was inactive. Moreover, in data set [4], the outcome was Active.

As for `CC[C@@H]1C=CC(=O)O[C@@H]1[C@H](C)C[C@@H](C)[C@@H](O)C[C@H](O)/C=C/C=C\c1cccc(O)c1Cl` [BITUNGOLIDE D], the result in data set [1], in data set [2], in data set [3], in data set [5], in data set [6] and in data set [7] was inactive. The outcome in data set [8] was inactive. The result in data set [4] was Active.

`CC[C@@H]1C=CC(=O)O[C@@H]1[C@H](C)CC[C@@H](O)C[C@H](O)/C=C/C=C/c1ccccc1` [BITUNGOLIDE F]: the result in data set [1], in data set [2], in data set [3], in data set [5], in data set [6] and in data set [7] was inactive. Besides, the outcome in data set [8] was inactive. For the same compound, in data set [4], the outcome was Active.

Take `CC[C@@H]1C=CC(=O)O[C@@H]1[C@H](C)C[C@@H](C)[C@@H](O)C[C@H](O)/C=C\C=C\c1cccc(O)c1Cl` [BITUNGOLIDE C]: the outcome in data set [1], in data set [2], in data set [3], in data set [5], in data set [6] and in data set [7] was inactive. The result in data set [8] was inactive. Further, the result in data set [4] was Active.

These data come from ChEMBL document CHEMBL1137814, “Bitungolides A-F, new polyketides from the Indonesian sponge Theonella cf. swinhoei” (J Nat Prod, 2002).
